Screening results from PubChem BioAssay.
Compounds with a hit are over-represented: about 1.5% of the library has one in this group of screens.
NR2E3 ag-1: agonists of human nuclear receptor NR2E3; Q9Y5X4; GST-NR2E3/biotin-RetCOR TR-FRET, 1536-well; inhibition of corepressor binding, % at 4.78 µM; 320,000 tested, 0.12% active; AID 2300;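 active means percent inhibition above the cutoff of mean plus 3 SD of all tested compounds, set per screening campaign, cut at about 20% in these data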
Target sequence (Q9Y5X4 whole entry, looked up): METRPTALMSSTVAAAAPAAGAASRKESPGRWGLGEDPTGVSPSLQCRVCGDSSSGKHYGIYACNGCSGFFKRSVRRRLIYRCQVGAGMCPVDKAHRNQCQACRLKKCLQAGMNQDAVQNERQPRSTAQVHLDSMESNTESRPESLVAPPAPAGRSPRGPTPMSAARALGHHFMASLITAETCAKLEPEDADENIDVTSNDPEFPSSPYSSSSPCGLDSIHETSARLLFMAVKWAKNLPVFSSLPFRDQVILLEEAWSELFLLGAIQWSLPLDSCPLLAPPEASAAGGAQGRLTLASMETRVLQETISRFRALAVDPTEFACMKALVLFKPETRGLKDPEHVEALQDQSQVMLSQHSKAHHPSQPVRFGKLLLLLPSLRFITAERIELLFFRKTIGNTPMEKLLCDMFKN
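Assay system: NR2E3–RetCOR corepressor complex. Quantity: 1.35 nM GST-NR2E3. Buffer or medium: pH 7.5 Tris-based buffer. Reagent: biotinylated RetCOR corepressor at 7 nM final. Schedule: 5 h at 4 °C. Detection: TR-FRET, emission read at 617 and 671 nm. Replicates: one well per compound, singlicate testing.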
NR2E3 ag-2: human photoreceptor-specific nuclear receptor agonism; CHO-S Gal4-NCOR/VP16-NR2E3 two-hybrid, luciferase; inhibition of corepressor binding, % at 3.98 µM; 360,000 tested, 0.35% active;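 active means inhibition above the mean of all tested compounds plus 3 SD, cut at about 70% in these data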;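 further: higher means lower luciferase signal from less NR2E3 corepressor binding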
GASC-1 inh: blocks human GASC-1 demethylase activity; GST-JMJD2C(1-420) H3K9me3 demethylation, DELFIA europium; Q9H3R0; 330,000 tested, 0.069% active; inhibition, % at 2.35 µM;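 active means more than half of a compound's replicate wells show inhibition beyond 50%, single wells judged on their own value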;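 further: signal counts dimethyl H3K9 product captured on neutravidin plate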
Jurkat NFkB inh: inhibitors of the PMA/ionomycin-induced NF-kB reporter in Jurkat cells | PMA/ionomycin-induced NF-kB luciferase reporter, luminescence | inhibition, % at 4 µM | 330,000 tested, 0.53% active | AID 435003; in the data active means inhibition above about 50%
GalR3 antagonist: antagonists of human GalR3; HEK293 GalR3-CNG cAMP membrane potential fluorescence; galR3 body fused to GalR1 C-terminus; inhibition, % at 3 µM; 360,000 tested, 0.44% active;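 active means inhibition above the screen-wide average plus 3 SD, cut at about 13% in these data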;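 further: forskolin and galanin both at EC90 stimulate the cells; cAMP rise reported by CNG channel membrane potential dye signal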
Target sequence (O60755 1-299 limits assumed): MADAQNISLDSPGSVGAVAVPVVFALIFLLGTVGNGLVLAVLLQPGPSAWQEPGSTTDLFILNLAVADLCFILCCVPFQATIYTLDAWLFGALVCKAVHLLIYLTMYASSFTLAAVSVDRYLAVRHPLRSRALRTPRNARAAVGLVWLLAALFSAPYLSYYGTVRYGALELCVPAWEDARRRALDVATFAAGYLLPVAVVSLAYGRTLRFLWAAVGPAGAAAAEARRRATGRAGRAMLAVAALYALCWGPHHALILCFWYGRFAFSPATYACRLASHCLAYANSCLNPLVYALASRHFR
697 NFkB inh: inhibitors of the PMA/ionomycin-induced NF-kB reporter in 697 B cells; 330,000 tested, 0.33% active; 697 B-cell NF-kB luciferase reporter, 16 h; inhibition, % at 4 µM; in the data active means inhibition above about 35%
Jurkat NFkB conf: lowers PMA/ionomycin-induced NF-kB signal in Jurkat cells | Jurkat NF-kB luciferase, 16 h | inhibition, % at 4 µM | shares compounds with Jurkat NFkB inh | 2,700 tested, 27% active;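 active means inhibition reaching about 45% at 4 µM in either replicate, limit read from the data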
Each line names hits and unclear results; the compound was inactive in the other large screens (follow-up assays come after a bar, where shown).

O=C(c1ccc(F)cc1F)C1CCN(c2ccc([N+](=O)[O-])cn2)CC1	Jurkat NFkB inh 85.6 | Jurkat NFkB conf inactive
CN(C)c1ccc(-c2nnc(-c3ccccc3F)o2)cc1	none | Jurkat NFkB conf inactive
Cc1cc(N2C(=O)C(O)=C(C(=O)c3ccc(C)o3)C2c2cccs2)no1 (stereo not drawn)	none
O=C(C(=O)N1CCCC1CO)N1CCCC1CO (stereo not drawn)	none
CCCCCCSc1cccc(-c2nc3ccc(C)cn3c2NC2CCCCC2)c1	none
CC(C)(C)S(=O)N1Cc2cc(=O)n(Cc3ccccc3)c(CCO)c2[C@@H]1CCO (stereo partly drawn)	none (no result: NR2E3 ag-1, GASC-1 inh, Jurkat NFkB inh, 697 NFkB inh)
CCOC(=O)C1=C(C)NC(SC)=C(C#N)C1CC(C)C (stereo not drawn)	Jurkat NFkB inh 57 | Jurkat NFkB conf inactive
COc1cc(S(=O)(=O)n2cnc(C)c2)ccc1Br	none
CNC(=O)c1c(N)sc2c1CCCCC2	none (no result: NR2E3 ag-2, GalR3 antagonist)
COc1ccc(C2=NOC(C(=O)NCc3ccc(F)cc3)C2)cc1OC (stereo not drawn)	Jurkat NFkB inh 77.9 (no result: GalR3 antagonist) | Jurkat NFkB conf 57.9
O=C(CN1C(=O)NC2(CCCCCCC2)C1=O)NCc1ccccc1	none (no result: NR2E3 ag-1)
COC(=O)c1cnc(Oc2ccc(NC(=O)NC(=O)c3c(F)cccc3Cl)cc2)cc1C(F)(F)F	Jurkat NFkB inh 50.4 | Jurkat NFkB conf inactive
COc1cc(C2=NOC(C(=O)NCc3ccc(F)cc3)C2)cc(OC)c1OC (stereo not drawn)	Jurkat NFkB inh 68.3 | Jurkat NFkB conf 52.0
Cc1ccc(C)c(NS(=O)(=O)c2ccc(-c3coc(C)n3)cc2)c1	none
O=C(CNC(=O)c1ccco1)N=Nc1c(O)n(CCc2ccccc2)c2ccccc12	Jurkat NFkB inh 66.8 | Jurkat NFkB conf 51.4
Cc1cccn2cc(-c3ccc(F)cc3)nc12	none | Jurkat NFkB conf inactive
O=C(C#Cc1cccc([N+](=O)[O-])c1)c1ccccc1	none (no result: GalR3 antagonist)
Cc1csc2c(N3CCN(C(=O)Nc4ccccc4)CC3)ncnc12	none
O=C(Nc1ccc2c(c1)OCCO2)c1ccc(Cl)c(Cl)c1	none | Jurkat NFkB conf inactive
CC(C)(C)c1csc(Sc2ccc([N+](=O)[O-])cn2)n1	Jurkat NFkB inh 81.4 | Jurkat NFkB conf inactive
CCOC(=O)C1=C(c2ccccc2)O/C(=C(/C#N)C(F)(F)F)S1	Jurkat NFkB inh 74.7 (no result: NR2E3 ag-2, GalR3 antagonist) | Jurkat NFkB conf 54.0
CCOc1ccccc1C1CC(=O)Nc2cc3c(cc21)OCO3 (stereo not drawn)	Jurkat NFkB inh 63.1 | Jurkat NFkB conf 60.5
COc1ccc(C2CC(c3ccc4ccccc4c3)=NN2C(=O)COC(=O)C2CCC(=O)N2)cc1 (stereo not drawn)	none | Jurkat NFkB conf inactive
Cc1ccc2nc(-c3ccc(NC(=S)NC(=O)CC(C)C)cc3)sc2c1	none
COc1cccc(-c2cc(=O)c3cc(NC(=O)c4ccc(Cl)cc4)ccc3[nH]2)c1	Jurkat NFkB inh 78.1 | Jurkat NFkB conf inactive
Nc1cccc(-c2c[nH]c3ncc(-c4cccnc4)cc23)c1	none (no result: NR2E3 ag-1, GASC-1 inh, Jurkat NFkB inh, GalR3 antagonist, 697 NFkB inh)
COc1cccc(-c2cc(=O)c3cc(NC(=O)c4ccccc4)ccc3[nH]2)c1	Jurkat NFkB inh 89.5 | Jurkat NFkB conf 51.8
CC1=C([N+](=O)[O-])C(c2ccccc2)C2=C(N1)c1ccccc1C2=O (stereo not drawn)	Jurkat NFkB inh 61 | Jurkat NFkB conf 47
O=C(NC(Cc1c[nH]c2ccccc12)C(=O)N/N=C/c1ccc(Cl)cc1)c1cccs1 (stereo not drawn)	none
COc1cc(OC)c(OC)cc1CN1CCN(Cc2cccn2C)CC1	none
COc1ccc(-c2ccc3c(n2)CCCN3S(=O)(=O)c2ccc(C(F)(F)F)cc2)cc1	none (no result: NR2E3 ag-1, NR2E3 ag-2, GASC-1 inh, Jurkat NFkB inh, 697 NFkB inh)
COc1cc(/C=C2\SC(=Nc3ccc(N4CCOCC4)cc3)N(C)C2=O)ccc1OC(C)C(=O)O (stereo not drawn)	none
COc1cccc(C(=O)Nc2ccccc2OC(F)(F)F)c1	none
CC(=O)OCC(=O)N1N=C(c2ccc3ccccc3c2)CC1c1ccccc1 (stereo not drawn)	none
Cc1cccnc1CNC(=O)C1CCC(=O)N(CCc2cccc(F)c2)C1 (stereo not drawn)	none
Nc1c(C(=O)Nc2ccc3c(c2)OCCO3)nnn1Cc1cccc(Br)c1	none
O=C(Nc1ccc2c(c1)OCCO2)Nc1ccc2c(c1)OCO2	none | Jurkat NFkB conf inactive
O=C(N/N=C/c1c[nH]c2ccccc12)C1COc2ccccc2O1 (stereo not drawn)	Jurkat NFkB inh 53 | Jurkat NFkB conf inactive
CCc1cc(-c2ccc3c(c2)COc2c4ccccc4nn2-3)on1	none | Jurkat NFkB conf inactive
CCCc1cc2c(=O)c(-c3ccc4c(c3)OCCO4)coc2cc1OC(=O)c1ccco1	none
CC1CN(C(=O)COC(=O)c2cncc(Br)c2)CC(C)O1 (stereo not drawn)	none (no result: NR2E3 ag-1, GASC-1 inh, Jurkat NFkB inh, 697 NFkB inh)
CCN1/C(=C/C(C)=O)Sc2ccc(OC)cc21	none
Cc1cc(C(=O)Nc2ccc3c(c2)OCCO3)ccc1[N+](=O)[O-]	none | Jurkat NFkB conf inactive
CC1(C)N=C(N)N=C(N)N1c1ccc(Oc2ccc(Cl)cc2)c(Cl)c1	Jurkat NFkB inh 82 | Jurkat NFkB conf 66
O=S(=O)(N/N=C/c1ccc2c(c1)OCO2)c1ccc(Br)cc1	none
CC(=O)c1cccc(NC(=S)NC(=O)c2ccc(Br)cc2)c1	Jurkat NFkB inh 91 | Jurkat NFkB conf inactive
COc1ccc(C(=S)N2CCN(c3cccc(Cl)c3)CC2)c(OC)c1	Jurkat NFkB inh 63.1 (no result: GASC-1 inh) | Jurkat NFkB conf inactive
Cc1ccc(C(=O)/C=C/c2cn(CN3CCN(C)CC3)c3ccccc23)cc1	none
COCc1cc(N2CCN(C(=O)OC(C)(C)C)C[C@H]2C)ccc1N1CC[C@H](O)C1	none (no result: NR2E3 ag-1, NR2E3 ag-2, GASC-1 inh, Jurkat NFkB inh, 697 NFkB inh)
CCOc1ccc(CCNC(=O)COC(=O)c2oc3ccccc3c2COC)cc1OCC	none
COc1cc(/C=C/c2ccc3cccc(O)c3n2)cc(OC)c1OC	Jurkat NFkB inh 96.7 | Jurkat NFkB conf inactive
CCN1CCCC1CNC(=O)C1CCN(Cc2nc(-c3cccc(Br)c3)oc2C)CC1 (stereo not drawn)	none (no result: GalR3 antagonist)
O=C(CN1C(=O)c2ccccc2S1(=O)=O)c1ccc(F)cc1	none
O=C(N[C@H](C(=O)N1CCC[C@H]1C(=O)NC1CCCC1)c1ccccc1)C1CCCC1	none (no result: NR2E3 ag-1, NR2E3 ag-2, GASC-1 inh, Jurkat NFkB inh, 697 NFkB inh)
COC(=O)c1cc2c(c3c4ccccc4n(S(=O)(=O)c4cccc(C)c4)c13)C(=O)N(Cc1ccc(N(C)C)cc1)C2	none (no result: NR2E3 ag-1, NR2E3 ag-2, GASC-1 inh, Jurkat NFkB inh, 697 NFkB inh)
COC(=O)c1cnc(Oc2ccc(NC(=O)NC(=O)c3c(OC)cccc3OC)cc2)cc1C(F)(F)F	Jurkat NFkB inh 66.2 | Jurkat NFkB conf 60.5
Cn1c(-c2ccccc2)cc(=O)c2ccccc21	none
O=C(Nc1ccc2c(c1)OCCO2)c1cccc(Br)c1	none (no result: NR2E3 ag-1) | Jurkat NFkB conf inactive
CCCC(=O)Nc1ccc(C(=O)Nc2cccc(OC)c2)cc1	none
COc1ccccc1-c1nnc2n1N=C(c1ccc(O)c(O)c1)CS2	Jurkat NFkB inh 81 (no result: GalR3 antagonist) | Jurkat NFkB conf 55
COc1cccc(C2=NOC(C(=O)NCc3ccc(F)cc3)C2)c1 (stereo not drawn)	none
CCOc1ccc2oc(C(=O)Nc3ccc(C)cn3)c(C)c2c1	none (no result: NR2E3 ag-1, GASC-1 inh, Jurkat NFkB inh, 697 NFkB inh)
O=C(N/N=C/c1ccc(-n2ccnc2)cc1)c1cccs1	none
COc1ccc(NC(=O)c2nc[nH]c2C(=O)Nc2ccccc2C)cc1	Jurkat NFkB inh 52.8 | Jurkat NFkB conf inactive
